Measurements taken from ChEMBL document CHEMBL2375257, “Synthesis of C- and O-prenylated tetrahydroxystilbenes and O-prenylated cinnamates and their action towards cancer cells” (Eur J Med Chem, 2013).

Tested on: K562
Assay: Cytotoxicity against human K562 cells assessed as growth inhibition after 72 hrs by MTT assay
Type: functional, cell-based
Settings: for IC50: K562, 72 h
Procedure, shortened: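 K562 leukaemia cells exposed to compounds for 72 h at 37 °C in a humidified 5% CO2 incubator, with MTT read-out. IC50 is the concentration inhibiting cell growth by 50%, estimated from two concentrations per compound. Values are the mean of two independent assays, each run in duplicate; coefficients of variation <10%.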

Structure (SMILES) | growth inhibition (GI) | IC50 [µM]
COC(=O)/C=C/c1ccc(OCC=C(C)C)cc1 | Dose-dependent effect | 97.7
COc1ccc(CCc2cc(O)cc(OCC=C(C)C)c2)cc1O | Dose-dependent effect | 31.6
COc1cc(/C=C/c2cc(O)cc(OC)c2CC=C(C)C)ccc1O | Dose-dependent effect | 0.1
COC(=O)/C=C/c1ccc(OC/C=C(\C)CO)cc1 | Dose-dependent effect | 70.8
COc1cc(CCc2cc(O)cc(OCC=C(C)C)c2)ccc1O | Dose-dependent effect | 63
COc1cc(CCc2cc(O)cc(OC)c2CC=C(C)C)ccc1O | Dose-dependent effect | 10
COc1cc(/C=C/c2cc(O)cc(OCC=C(C)C)c2)ccc1O | Dose-dependent effect | 21
COc1ccc(/C=C/c2cc(O)cc(OCC=C(C)C)c2)cc1O | Dose-dependent effect | 46.8
COC(=O)/C=C/c1ccc(OC/C=C(\C)C=O)cc1 | Dose-dependent effect | 57.5
